# Measurements reported in the RNAGym collection of RNA variant scans (doi:10.1126/science.aae0568).
# This sample holds only a part of the variants without activity.
# B1: tRNA (parent)
# chain: GUUCCGUUGGCGUAAUGGUAACGCGUCUCCCUCCUAAGGAGAAGACUGCGGGUUCGAGUCCCGUACGGAACG
# Variants of: B1
# Experiment: yeast fitness relative to wild type (ratio to wild type); higher = fitter; tRNA-Arg(CCU), competitive growth, 37 C, YPD
# Outline: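 Gene amplicons from the start population and from each of six end populations were read by 100-nucleotide paired-end sequencing. Those end populations came from pooled Saccharomyces cerevisiae strains carrying tRNA-Arg(CCU) gene variants at the native locus, competed in YPD at 37°C for 24 hours. Fitness relative to wild type was worked out from changes in genotype frequencies. Genotypes needed ≥ 100 starting reads, and estimates < 0.5 were set to 0.5.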
row,Variant,yeast fitness
1,GUUCCGUUAGCGUAACGGUAGCGCGUCUCCCUCCUAAGGAGGAGACUGCGGGUUCGAGUCCCGUACGGAACG [G9A U16C A21G A42G],≤ 0.5
2,GUUCCGUUAGCGUAAUGGCAAAGCGUCUCCCUCCUAAGGAGAAGACUGCGGGUUCGAGUCCCGUACGGAACG [G9A U19C C22A],0.606
3,GUUCCGUUAGCGUAAUGGGAACGCGUCUCCCUCCUAAGGAGAAGACUGCGGGUUCGAGCCCGGUUCGGAACG [G9A U19G U59C C62G A65U],≤ 0.5
4,GUUCCGUUAGCGUAAUGGUAACGCGACUCCCUCCUAAGGAGAAGACUGCGGGUUCGAGUCCCGUACGGAACG [G9A U26A],0.837
5,GUUCCGUUAGCGUAAUGGUAACGCGGCUCACUCCUAAGGAGAAGACUGCGGGUUCGAGUCCCGUACGGAACG [G9A U26G C30A],0.636
6,GUUCCGUUAGCGUAAUGGUAACGCGUCCCCCUCCUGAGGAGAAGACUGCGGGUUCGAGUCCCGUACGGAACG [G9A U28C A36G],0.683
7,GUUCCGUUAGCGUAAUGGUAACGCGUCUCCCUCCUAAGGAGAAGACUGCGGGGUCGAGUCCCGUACGGAACG [G9A U53G],0.661
8,GUUCCGUUAGCGUAAUGGUAACGCGUCUCCCUCCUAAGGAGAAGACUGCGGGUCCGAGUCCCGUACGGAACG [G9A U54C],0.841
9,GUUCCGUUCGCGUCUUGGUAACACGUCUCCCUCAUAAGGAGAAGACUGCGGCUUCGAGUCCCGUACGGAACG [G9C A14C A15U G23A C34A G52C],≤ 0.5
10,GUUCCGUUCGCGUCUUGGUAACACGUCUCCCUCAUAAGGAGAAGACUGCGGCUUCGAGUCCCCUACGGAACG [G9C A14C A15U G23A C34A G52C G63C],0.585
11,GUUCCGUUCGCGUCAUGGUAACGCGUCUCCCUCCUAAGGAGAAGACUGCGGGUUCGAGUCCCGUACGGUACG [G9C A14C A69U],≤ 0.5
12,GUUCCGUUCGCGUCAUGGGAACGCGUCUCCCUCCUAAGGAGUAGACUGCGGGUUCGAGUCCCGUACGGAACG [G9C A14C U19G A42U],≤ 0.5
13,GUUCCGUUCGCGUGAUGGUAACGCGUCUCCCUCCUAAGGAGAAAACUGCGGGCUCGAGUCCCGUACGGAUCG [G9C A14G G44A U53C A70U],≤ 0.5
14,GUUCCGUUCGCGUGAGGGUAACACGUCUCCCUACUAAGGAGAAAACUGCGGGUUCGAGUCCCGUACGGAACG [G9C A14G U16G G23A C33A G44A],≤ 0.5
15,GUUCCGUUCGCGUUAUGGUACCGCGUCUCCCUCCUAAGGAGAAGACUGCGGGUUCGAGUCACGUACGGAACG [G9C A14U A21C C61A],0.81
16,GUUCCGUUCGCGUUAUGGUAACGCGUCUCCCUCCUAAGGAGAAGACUCCGGGUUCGAGUCCCGGACGGAACG [G9C A14U G48C U64G],≤ 0.5
17,GUUCCGUUCGCGUUAUGGUAACGCGUCUCCCUCCUAAGGAGAAGACUGCGAGUUCGAGUCCCGGACGGAACG [G9C A14U G51A U64G],0.608
18,GUUCCGUUCGCGUACUGGUAACGCGUCUCCCUCGUAAGGAGAAGACUGCGGGUUCGAGUCCCGUAAGGCACG [G9C A15C C34G C66A A69C],≤ 0.5
19,GUUCCGUUCGCGUACCGGUAACGCGUCUCCCUCGUAAGGAGAAGACUGCGGGUUCGAGUCCCGUAAGGCACG [G9C A15C U16C C34G C66A A69C],≤ 0.5

row,Variant,yeast fitness
1,GUUCCGUUCGCGUAGUGGUAACGAGUCUCCCUCCUAAGGAGAAGACUGUGGGUUCGAGUCCCGUACGGAACG [G9C A15G C24A C49U],≤ 0.5
2,GUUCCGUUCGCGUAGUGGUAACGCGUAUCCGUCCUAAGGAGAAGACUGCAGGUUCGAGUCCCGUACGGAACG [G9C A15G C27A C31G G50A],0.642
3,GUUCCGUUCGCGUAGUGGUAACGCGUCUCUCUCCUAAGGAGAAGAAUGCGGGUACGGGUCCCGUACGGAACG [G9C A15G C30U C46A U54A A57G],≤ 0.5
4,GUUCCGUUCGCGUAGUGGUAACGCGUCUCCCUCCUAAGGAGAAGACUGAGGGUUCGAGUCCCGUACGGAACG [G9C A15G C49A],0.601
5,GUUCCGUUCGCGUAGUGGUAACGCGUCUCCCUCCUAAGGAGAAGACUGCGGGUUCGACUCCCGUACGGAACG [G9C A15G G58C],0.564
6,GUUCCGUUCGCGUAGCGGUAACGCGUCUACCUCCUAAGGAGAAGACCGCGGGUUCGAGUCCCGUACGGAACG [G9C A15G U16C C29A U47C],0.69
7,GUUCCGUUCGCGUAUCGGUAACGCGUCUCCCUCCUUAGGAGAAGACUGCGGGUUCGAGUCCCGUACGGAACG [G9C A15U U16C A36U],≤ 0.5
8,GUUCCGUUCGCGUAAUGGUCACGCGUCUCCCUCCUAAGGAGAAGACUGCGGGUUCGAGUCCCGUACGGAACG [G9C A20C],0.626
9,GUUCCGUUCGCGUAAUGGUCACGCGUCUCCCUCCUAAGGAGAAGACCGCGGGUUCGAGUCCCGUAAGGAACG [G9C A20C U47C C66A],0.543
10,GUUCCGUUCGCGUAAUGGUGACGCGUCUCCCUCCCGAGGAGAAGACUGCGGGUUCGAGUCCCGUACGGAACG [G9C A20G U35C A36G],≤ 0.5
11,GUUCCGUUCGCGUAAUGGUUACGCGUGUCCCUCCUAAGGAGCAGACUGUGGGUUCGAGUCCCGUCCGGAACG [G9C A20U C27G A42C C49U A65C],≤ 0.5
12,GUUCCGUUCGCGUAAUGGUAGCGCGUCUCCCUCCUAAGGAGGAGACUGCGGGUUCGAGUCCCGUACGGAACG [G9C A21G A42G],≤ 0.5
13,GUUCCGUUCGCGUAAUGGUAGCGCGUCUCCCUCCUAAGGAGAAGACUGCGGGUUCGCGUCCCGUACGGAACG [G9C A21G A57C],≤ 0.5
14,GUUCCGUUCGCGUAAUGGUAGCGCGUCUCCCUCGUAAGGAGAAGACUGCGGGUUCGAGUCCCGUACGGAACG [G9C A21G C34G],≤ 0.5
15,GUUCCGUUCGCGUAAUGGUAGCGCGUCUCCCUCCUAAGGAGAACACCGCGGGUUCGAGUCCCGUACGGAUCG [G9C A21G G44C U47C A70U],≤ 0.5
16,GUUCCGUUCGCGUAAUGGUAGCGCGUCUCCCUCCUAAGGAGAAGACUGCGGGUUCGAGUCCCGAACGGAACG [G9C A21G U64A],≤ 0.5
17,GUUCCGUUCGCGUAAUGGUAACGCGUCUCCCUCCUUAGGUGAAAACUGCGGGUUCGAGUCCCAUACGGAACG [G9C A36U A40U G44A G63A],≤ 0.5
18,GUUCCGUUCGCGUAAUGGUAACGCGUCUCCCUCCUAAGGGGGAGACUGCGGGUUCGUGUCCGGUAUGGAACG [G9C A40G A42G A57U C62G C66U],0.565
19,GUUCCGUUCGCGUAAUGGUAACGCGUCUCCCUCCUAAGGUGAAGACUGCGGGUUCGAGUCCCGUACGGAUCG [G9C A40U A70U],≤ 0.5
